High-throughput results: PubChem BioAssay, The Scripps Research Institute Molecular Screening Center
OXTR potentiator: potentiators of human oxytocin receptor; P30559; CHO-OTR cells, Fluo-8 calcium fluorescence, potentiator mode; 0% = oxytocin EC15, 100% = EC100; activation, % at 3 µM; AID 2445; 320,000 compounds, 0.061% hits;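 active = activation above that plate's cutoff, the mean activation of tested compounds plus 3 SD, cut at about 6.6% in these data, passing the limit was not always enough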;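 also: 100% uses oxytocin at 75 nM as the full agonist control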
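Material: human OTR in CHO cells. Compound: 3.0 µM, one dose. Timing: compound 6 min at room temperature before oxytocin, 100 s read. Evaluation: % activation of max/min ratio relative to oxytocin controls. Replication: single well per compound, singlicate. Signal: Fluo-8 calcium dye fluorescence.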
TAAR1 antagonist: human TAAR1 antagonism | Q96RJ0 | CHO RD-HGA16 TAAR1, Fluo-8 calcium fluorescence, antagonist | inhibition, % at 3 µM | 360,000 compounds, 1.5% hits | AID 624466;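 active = inhibition above a per-plate cutoff, the mean inhibition of test compounds on that plate plus 3 SD, cut at about 49% in these data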;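 also: 0% = DMSO plus EC80 beta-PEA response and 100% = DMSO alone without agonist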
Target sequence (Q96RJ0 whole entry, looked up): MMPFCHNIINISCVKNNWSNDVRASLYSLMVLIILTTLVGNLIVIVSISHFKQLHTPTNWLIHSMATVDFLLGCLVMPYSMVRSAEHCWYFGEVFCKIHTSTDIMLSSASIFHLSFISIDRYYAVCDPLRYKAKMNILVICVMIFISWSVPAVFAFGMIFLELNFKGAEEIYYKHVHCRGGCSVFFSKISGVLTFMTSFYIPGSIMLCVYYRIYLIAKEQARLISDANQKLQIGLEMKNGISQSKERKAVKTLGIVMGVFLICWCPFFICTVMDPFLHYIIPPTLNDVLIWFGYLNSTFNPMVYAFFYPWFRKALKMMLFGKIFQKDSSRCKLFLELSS
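Material: RD-HGA16 CHO cells with stable hTAAR1 and Gα16; Dosing: single nominal final test compound concentration of 3 µM; Schedule: seeding 17-24 h prior, 75-min 37 °C, 30-min RT dye loading; Detection: kinetic Fluo-8 calcium fluorescence measurement; Measure: % inhibition from peak post-agonist over basal fluorescence ratio; Benchmarks: vehicle and agonist controls.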
OXTR ag: activates the human oxytocin receptor. CHO-OTR cells, Fluo-8 calcium fluorescence; normalized: DMSO 0%, oxytocin 100%. activation, % at 3 µM. 320,000 compounds, 0.32% hits;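 active = activation above the mean of all tested compounds plus 3 SD, cutoff set per screening run, cut at about 20% in these data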;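 also: peak over basal fluorescence ratio from a 100 s FLIPR kinetic read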
TAAR1 ag: human TAAR1 agonism. Q96RJ0. CHO RD-HGA16 TAAR1, Fluo-8 calcium fluorescence; vehicle wells 0%, saturating PEA agonist 100%. AID 624467. 360,000 compounds, 0.99% hits. activation, % at 3 µM;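 active = activation above the mean activation of all test compounds in the run plus 3 SD, cut at about 38% in these data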
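Repeats: no replicates (n 1) | Material: CHO-derived RD-HGA16 cells with stable Gα16 and human TAAR1 | Technique: Kinetic Fluo-8 calcium fluorescence | Schedule: 17-24 h seeding, 75 min 37 °C dye, 30 min RT | Evaluation: % activation from peak over basal fluorescence ratio, DMSO-to-PEA scaled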
V1aR counter: activates human V1a receptor in oxytocin agonist counter-screen; CHO-V1R cells, Fluo-8 calcium fluorescence, agonist mode; 0% DMSO, 100% 3 nM vasopressin; activation, % at 3 µM; 320,000 compounds, 0.25% hits; AID 2797;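 active = activation above the mean activation of all tested compounds plus 3 SD, per screening run, cut at about 20% in these data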;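 also: signal is peak over basal fluorescence ratio across a 100 second FLIPR read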
nonsel antag count: nonselective antagonism, TAAR1 counter-screen | shares compounds with TAAR1 antagonist | 2,400 compounds, 77% hits | counterscreen cell line, calcium fluorescence, antagonist mode | AID 651780 | inhibition, % at 3 µM; in the data active = inhibition above about 22%;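 also: CHO-Ga16 host cells stimulated with ATP at an EC80 level; 0% = agonist EC80 plus vehicle and 100% = vehicle without agonist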
TAAR1 antag conf: human TAAR1 antagonism, confirmed; shares compounds with TAAR1 antagonist; TAAR1-expressing cells, fluorescence antagonist read-out; inhibition, % at 3 µM; 2,400 compounds, 40% hits; AID 651785; in the data active = inhibition above about 49%;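 also: CHO-Ga16 host cells challenged with agonist PEA near its EC80; 0% = agonist at EC80 plus vehicle and 100% = vehicle with no agonist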
Ga16 nonsel ag: nonselective Ga16 agonist in TAAR1 antagonist counter-screen. shares compounds with TAAR1 antagonist. 2,400 compounds, 18% hits. Ga16-expressing cells, calcium fluorescence, agonist counterscreen. activation, % at 3 µM; in the data active = activation above about 12%;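 also: 0% = vehicle wells and 100% = saturating stimulus response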
TAAR1 ag counter: TAAR1 agonism, antagonist counter-screen; shares compounds with TAAR1 antagonist; hTAAR1 cell line, fluorescence activation, agonist mode; activation, % at 3 µM; 2,400 compounds, 2% hits; in the data active = activation above about 37%;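 also: CHO cells stably expressing TAAR1 with calcium dye readout; 0% = DMSO vehicle and 100% = full agonist response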
* = called active by the depositor; . = no result shown. In the library only some 2.3% were active in any assay of this set; here they are far more common.

SMILES	OXTR potentiator	TAAR1 antagonist	OXTR ag	TAAR1 ag	V1aR counter	nonsel antag count	TAAR1 antag conf	Ga16 nonsel ag	TAAR1 ag counter
COc1ccccc1N1CCN(C(=O)c2cccc(S(=O)(=O)N3c4ccccc4CC3C)c2)CC1 (stereo not given)	.	75*	.	11	.	39*	50*	10	10
CCc1nc2c(OCC(=O)c3ccc(Cl)cc3Cl)cccn2c1N(C)C(=O)c1ccncc1	.	0	.	-1	.	.	.	.	.
CCOC(=O)C1CCN(C(=S)NC(=O)c2cccs2)CC1	-7	-9	0	4	0	.	.	.	.
Cc1ccc2nc(NC(=O)CSCc3ccccc3)sc2c1	-8	50*	-2	29	2	5	41	8	23
COc1cc(/C=N/NC(=O)c2cccnc2)ccc1OS(=O)(=O)c1cc(C)ccc1C	-13	64*	3	25	2	32*	57*	14*	12
COc1ccc(C(=O)Nc2nc(CC(=O)NCc3ccc(F)cc3)cs2)cc1	-12	72*	4	16	8	48*	66*	14*	11
COc1ccccc1C=NNC(=O)c1ccccc1OCCOc1ccccc1	-3	62*	-2	5	0	21*	51*	4	0
CCc1nc(SCC(=O)NCCc2ccccc2)n[nH]1	1	75*	0	33	0	-2	70*	0	49*
CC(C)(O)c1cc2ccc(C#CCCN3C(=O)c4ccccc4C3=O)cc2c(=O)o1	-10	62*	3	15	10	26*	55*	9	3
COc1ccc(-c2cc(NC(C)=O)c3ncc(-c4ccc(OC)c(OC)c4)n3c2)c(OC)c1	.	-9	.	-1	.	.	.	.	.
CC(=O)c1c(C)[nH]c(C(=O)Nc2cccc(S(=O)(=O)N(C)c3ccccc3)c2)c1C	-13	61*	8	17	10	44*	66*	14*	13
CC(NC(=O)CN1CCCC1)c1ccccc1 (stereo not given)	-4	0	-1	3	0	.	.	.	.
COc1ccc(C2C(C(=O)c3cccs3)=C(O)C(=O)N2c2nnc(C)s2)cc1OC (stereo not given)	2	.	2	.	1	.	.	.	.
CCCN(CC(=O)Nc1ccccc1C)C(=O)C1CCN(c2ncnc3sc(C)c(C)c23)CC1	-11	60*	-2	10	-1	31*	51*	7	5
O=C(COC(=O)c1ccc(O)cc1)Nc1ccc2c(c1)OCCO2	-6	1	0	19	0	.	.	.	.
COc1ccc(NC(C)=O)cc1S(=O)(=O)Nc1ccc2c(c1)OCCO2	-3	20	0	7	1	.	.	.	.
Cc1cc(OCC(=O)Nc2ccc(N3CCN(C(=O)c4ccco4)CC3)cc2)cc(C)c1Cl	-3	86*	4	34	7	51*	71*	18*	18
O=C(COc1ccccc1)Nc1cccc(-c2nnc(-c3ccccc3)o2)c1	-2	67*	-1	13	1	38*	51*	8	4
Cc1ccc(C(=O)Nc2cccc(C(=O)N/N=C/c3ccccc3F)c2)cc1	-17	65*	6	13	11	30*	48	8	3
COc1ccccc1/C=C/C(=O)NC(=S)NC(C)C	-8	59*	-2	6	-1	19	44	10	19
Cc1c(CCCl)c(Cl)n2c(nc3ccccc32)c1C#N	.	-7	.	1	.	.	.	.	.
COc1ccc(CN(C(=O)CSc2nnc(-c3ccc(F)cc3)o2)c2ccc(F)cc2)cc1	-11	-34	2	0	3	.	.	.	.
O=C(COc1cccc2cccnc12)N/N=C/c1cccn1-c1ccc(F)cc1	-13	53*	-3	18	-3	25*	48	7	4
COc1cc(NC(=O)c2cccc3c(-c4cccnc4)coc23)cc(OC)c1OC	.	76*	.	20	.	29*	59*	16*	15
COc1cc(/C=C/C(=O)CC(=O)/C=C/c2ccc(O)c(OC)c2)ccc1O	-22	69*	33*	36	24*	48*	50*	28*	18
SMILES	OXTR potentiator	TAAR1 antagonist	OXTR ag	TAAR1 ag	V1aR counter	nonsel antag count	TAAR1 antag conf	Ga16 nonsel ag	TAAR1 ag counter
CCOC(=O)C1=C(O)c2ccccc2C(=O)/C1=C\c1ccc(CC)cc1	3	.	3	.	1	.	.	.	.
CC(C)CCC(C)NC(=O)Cc1ccc(S(=O)(=O)N2CCOCC2)s1 (stereo not given)	-2	-24	-1	2	0	.	.	.	.
O=C1NCCN(Cc2c(F)cccc2Cl)C1CC(=O)N1CCCCO1 (stereo not given)	-2	-11	-1	7	0	.	.	.	.
Cc1cccc(-c2noc(-c3ccccc3C(=O)NCc3ccco3)n2)c1	-9	52*	-3	16	-1	26*	35	4	4
O=C(Nc1ccc(N2CCN(C(=O)c3cccs3)CC2)c(Cl)c1)c1ccco1	-8	4	1	13	5	.	.	.	.
Cc1ccc(-c2[nH]c3ccccc3c2C(C[N+](=O)[O-])c2ccco2)cc1 (stereo not given)	-5	63*	-1	15	0	2	24	3	1
COC(=O)C1=C(C)N(Cc2ccccc2)C(=NCc2ccccc2)N[C@H]1c1ccccc1	-10	22	18	16	7	.	.	.	.
CCN(C(=S)NCc1ccccc1)c1cccc2ccccc12	-3	-12	-1	0	0	.	.	.	.
CCc1ccc(OCCNC(=O)c2ccccc2SCc2ccc(F)cc2)cc1	-1	54*	2	15	3	26*	36	3	2
OCC(CCc1c[nH]c2ccccc12)c1c[nH]c2ccccc12 (stereo not given)	.	53*	.	25	.	24*	29	7	11
COc1ccc(NC(=O)c2ccc(C#N)cc2)cc1NS(=O)(=O)c1ccc(F)cc1	-6	70*	1	0	2	5	8	5	5
Cc1ccc(C(C)C)c(OCCCN2CCc3ccccc3C2)c1	-17	-2	-2	23	0	.	.	.	.
